Measured values reported in ChEMBL document CHEMBL1142506, “(3S)-N-(L-Aminoacyl)-1,2,3,4-tetrahydroisoquinolines, a class of novel antithrombotic agents: synthesis, bioassay, 3D QSAR, and ADME analysis” (Bioorg Med Chem, 2008).
pIC50: −log10 of the molar value. Square brackets hold non-standard residues; d marks the D form. Peptide text beside a SMILES is read from it. Tic = O=C(O)[C@@H]1Cc2ccccc2CN1

How the values were obtained:
Platelet [1] = assay: Inhibition of platelet-activating factor-induced platelet aggregation in pig blood; assay type: functional, cell-based; details: Sus scrofa
Summary of the method: (§1)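 Pig blood was spun at 1000g for 10 min to give PRP and at 1500g for 10 min to give PPP. PRP was adjusted to 2 × 10^8 platelets/ml with autologous PPP. The sample was preincubated with test agent or NS. Agonist final concentrations, each in NS: ADP 10 µM, AA 350 µM, PAF 0.1 µM, thrombin 0.1 U/ml. Optical aggregometry ran 5 min at 37 °C. Peak height gave maximal aggregation; % inhibition versus NS gave IC50.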

Platelet [2] = assay: Inhibition of adenosine diphosphate-induced platelet aggregation in pig blood; assay type: functional, cell-based; details: Sus scrofa; summary of the method: as §1
Platelet [3] = assay: Inhibition of arachidonic acid-induced platelet aggregation in pig blood; assay type: functional, cell-based; details: Sus scrofa; summary of the method: as §1
Rattus norvegicus [4] = assay: Antithrombotic activity in Wistar rat assessed as wet thrombus weight at 5 umol/kg; assay type: functional
Summary of the method: (§2)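 Male Wistar rats (250–300 g) got the test agent orally, dissolved in NS and kept on ice; NS served as vehicle. After 45 min, rats were anesthetized with pentobarbital sodium (80.0 mg/kg ip). An extracorporeal carotid artery–jugular vein polyethylene cannula holding a weighed 6 cm thread was placed, and the wet thrombus weight on the thread was recorded.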

Platelet [5] = assay: Inhibition of thrombin-induced platelet aggregation in pig blood; assay type: functional, cell-based; details: Sus scrofa; summary of the method: as §1
Rattus norvegicus [6] = assay: Antithrombotic activity in Wistar rat assessed as wet thrombus weight at 50 nmol/kg; assay type: functional
Summary of the method: (§3)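 Dose series (5 µmol/kg, 500 nmol/kg, 50 nmol/kg, 5 nmol/kg) given by intravenous injection to male Wistar rats (250–300 g) in an arteriovenous cannula model containing a weighed 6 cm thread. Anesthesia was pentobarbital sodium (80.0 mg/kg ip) with NS vehicle. Wet thrombus weight is given as mean ± SD, n = 12.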

Rattus norvegicus [7] = assay: Antithrombotic activity in Wistar rat assessed as wet thrombus weight at 5 nmol/kg; assay type: functional; summary of the method: as §3
Rattus norvegicus [8] = assay: Antithrombotic activity in Wistar rat assessed as wet thrombus weight at 500 nmol/kg; assay type: functional; summary of the method: as §3
Rattus norvegicus [9] = assay: Antithrombotic activity in Wistar rat assessed as wet thrombus weight at 22 x 5 umol/kg; assay type: functional; summary of the method: as §2
Rattus norvegicus [10] = assay: Antithrombotic activity in Wistar rat assessed as wet thrombus weight at 110 x 5 umol/kg; assay type: functional; summary of the method: as §2
Rattus norvegicus [11] = assay: Antithrombotic activity in Wistar rat assessed as wet thrombus weight at 15 umol/kg; assay type: functional; summary of the method: as §2

Compound	pIC50 (Platelet [1])	pIC50 (Platelet [2])	pIC50 (Platelet [3])	pIC50 (Platelet [5])	Activity (Rattus norvegicus [4])	Activity (Rattus norvegicus [6])	Activity (Rattus norvegicus [7])	Activity (Rattus norvegicus [8])	Activity (Rattus norvegicus [9])	Activity (Rattus norvegicus [10])	Activity (Rattus norvegicus [11])
NCCCC[C@H](N)C(=O)N1Cc2ccccc2C[C@H]1C(=O)O (H-Lys-[Tic]-OH)	6.33	6.49	6.46	6.08	21.31 mg						
CC(C)[C@H](N)C(=O)N1Cc2ccccc2C[C@H]1C(=O)O (H-Val-[Tic]-OH)	6.20	6.41	6.18	6.18	20.12 mg						
N[C@@H](Cc1ccc(O)cc1)C(=O)N1Cc2ccccc2C[C@H]1C(=O)O (H-Tyr-[Tic]-OH)	6.17	6.49	6.28	6.13	20.92 mg						
N[C@@H](CO)C(=O)N1Cc2ccccc2C[C@H]1C(=O)O (H-Ser-[Tic]-OH)	6.57	6.99	6.67	6.30	18 mg	22.54 mg	28.58 mg	18.31 mg			
CC[C@H](C)[C@H](N)C(=O)N1Cc2ccccc2C[C@H]1C(=O)O (H-Ile-[Tic]-OH)	6.08	6.50	6.33	6.17	21.14 mg						
CC(=O)Oc1ccccc1C(=O)O [ASPIRIN]									27.6 mg	13.22 mg	
CC(C)C[C@H](N)C(=O)N1Cc2ccccc2C[C@H]1C(=O)O (H-Leu-[Tic]-OH)	6.05	6.47	6.62	6.14	19.12 mg						
N=C(N)NCCC[C@H](N)C(=O)N1Cc2ccccc2C[C@H]1C(=O)O (H-Arg-[Tic]-OH)	6.29	6.68	6.66	6.25	20.06 mg						
C[C@@H](O)[C@H](N)C(=O)N1Cc2ccccc2C[C@H]1C(=O)O (H-Thr-[Tic]-OH)	6.39	6.62	6.27	6.06	20.73 mg						
O=C(O)[C@@H]1Cc2ccccc2CN1C(=O)[C@@H]1CCCN1 (H-Pro-[Tic]-OH)	6.30	6.43	6.42	6.23	21.09 mg						
CSCC[C@H](N)C(=O)N1Cc2ccccc2C[C@H]1C(=O)O (H-Met-[Tic]-OH)	6.39	6.58	6.37	6.22	19.56 mg						
O=C(O)[C@@H]1Cc2ccccc2CN1	6.02	6.26	6.34	6.05	26.88 mg						21.52 mg
N[C@@H](CCC(=O)O)C(=O)N1Cc2ccccc2C[C@H]1C(=O)O (H-Glu-[Tic]-OH)	6.26	6.31	6.53	6.23	20.87 mg						
N[C@@H](CC(=O)O)C(=O)N1Cc2ccccc2C[C@H]1C(=O)O (H-Asp-[Tic]-OH)	6.42	6.46	6.43	6.04	20.3 mg						
C[C@H](N)C(=O)N1Cc2ccccc2C[C@H]1C(=O)O (H-Ala-[Tic]-OH)	6.02	6.19	6.36	6.13	20.3 mg						

Continued by rising pIC50 (Platelet [1]), values first:

pIC50 (Platelet [1])	pIC50 (Platelet [2])	pIC50 (Platelet [3])	pIC50 (Platelet [5])	Compound	Activity (Rattus norvegicus [4])	Activity (Rattus norvegicus [6])	Activity (Rattus norvegicus [7])	Activity (Rattus norvegicus [8])	Activity (Rattus norvegicus [9])	Activity (Rattus norvegicus [10])	Activity (Rattus norvegicus [11])
5.50	5.48	5.46	5.48	O=C(O)[C@@H]1Cc2c([nH]c3ccccc23)CN1 [CYCLOMETHYLTRYPTOPHAN]							
6.06	6.44	6.37	6.12	NCC(=O)N1Cc2ccccc2C[C@H]1C(=O)O (H-Gly-[Tic]-OH)	21.17 mg						
6.17	6.49	6.28	6.16	N[C@@H](Cc1c[nH]cn1)C(=O)N1Cc2ccccc2C[C@H]1C(=O)O (H-His-[Tic]-OH)	21.78 mg						
6.28	6.43	6.24	6.07	N[C@@H](Cc1ccccc1)C(=O)N1Cc2ccccc2C[C@H]1C(=O)O (H-Phe-[Tic]-OH)	22.23 mg						
6.37	6.71	6.24	6.14	N[C@@H](Cc1c[nH]c2ccccc12)C(=O)N1Cc2ccccc2C[C@H]1C(=O)O (H-Trp-[Tic]-OH)	19.47 mg						
6.41	6.52	6.46	6.26	NC(=O)CC[C@H](N)C(=O)N1Cc2ccccc2C[C@H]1C(=O)O (H-Gln-[Tic]-OH)	21.3 mg						
6.44	6.27	6.39	6.31	NC(=O)C[C@H](N)C(=O)N1Cc2ccccc2C[C@H]1C(=O)O (H-Asn-[Tic]-OH)	22.66 mg						
